Screening data: PubChem, several laboratories
Most compounds without a hit are left out; they make up all but 2% or so of the library.
CXCR6 block: blocks human CXCR6 beta-arrestin recruitment | CHO-K1 PathHunter CXCR6 beta-arrestin, luminescence | inhibition, % at 20 µM | actives 0.36% (n = 360,000) | O00574; in the data active = inhibition above about 34%, passing the limit was not always enough;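 also: antagonist mode with CXCL16 agonist at 10 nM final; 0% = 10 nM CXCL16 with DMSO and 100% = unstimulated wells without agonist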
APJ ag: activates the human apelin receptor APJ; P35414; CHO-K1 APJ PathHunter beta-arrestin, luminescence; 0% DMSO wells, 100% apelin; activation, % at 20 µM; actives 0.11% (n = 330,000);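 active = activation more than six SD over the plate average, tested at 20 µM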;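 also: 0% = DMSO alone and 100% = apelin-13 at 10 nM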
Target sequence (P35414 whole entry, looked up): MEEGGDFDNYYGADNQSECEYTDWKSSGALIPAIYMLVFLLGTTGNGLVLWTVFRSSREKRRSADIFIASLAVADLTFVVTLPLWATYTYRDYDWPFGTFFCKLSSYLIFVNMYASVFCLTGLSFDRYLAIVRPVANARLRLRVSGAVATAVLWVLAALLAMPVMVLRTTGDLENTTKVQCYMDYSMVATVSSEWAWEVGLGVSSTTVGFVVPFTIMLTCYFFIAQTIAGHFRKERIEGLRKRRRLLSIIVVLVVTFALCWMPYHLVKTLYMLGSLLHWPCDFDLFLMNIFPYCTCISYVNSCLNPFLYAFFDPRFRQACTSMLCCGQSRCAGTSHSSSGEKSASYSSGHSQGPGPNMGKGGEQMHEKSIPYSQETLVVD
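Assay system: engineered CHO-K1 APJ arrestin reporter cells; Amount: 1000 CHO-K1 reporter cells seeded per well; Dosing: one dose, 20 µM compound, 1% DMSO; Times: compound stimulation 90 min at 25 °C, detection 60 min; Measured by: luminescent beta-gal fragment complementation, chemiluminescent substrate; Read-out: APJ–arrestin association signal; Controls: DMSO vs Apelin-13 10 nM.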
APJ antagonist: antagonists of human APJ apelin receptor | CHO-K1 APJ beta-arrestin complementation, luminescence | inhibition, % at 20 µM | AID 2521 | actives 0.32% (n = 330,000) | P35414;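 active = inhibition above about 40% at 20 µM, limit read from the data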;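 also: cells challenged with 10 nM apelin-13 agonist together with compound; plate controls were apelin-13 plus DMSO wells for no effect and DMSO wells lacking apelin-13 for full effect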
GAA850 FXN act: frataxin GAA850 promoter activation; activation, % at 6 µM; actives 0.56% (n = 360,000); HEK293 lucGAA850 FXN promoter luciferase reporter, 24 h; percent of 10 µM SAHA response;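 active = activation above the average of all compounds screened plus 3 SD, cutoff fixed separately per campaign, cut at about 7.5% in these data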;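 also: 0% = DMSO wells and 100% = 10 µM SAHA wells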
CCR6 antag: blocks CCL20-driven beta-arrestin recruitment at human CCR6; P51684; CHO-K1 CCR6 PathHunter beta-arrestin, luminescence, CCL20-stimulated; inhibition, % at 20 µM; actives 0.49% (n = 340,000); AID 493098;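 active = compounds whose inhibition of the agonist-driven luminescence signal at 20 µM reaches about 50%, limit read from the data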;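 also: cells stimulated with CCL20 at 14 nM final; plate controls were DMSO with CCL20 for no effect and DMSO without agonist for full effect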
EBI2 antag: EBI2 (human) antagonism; P32249; EBI2 beta-arrestin recruitment, luminescence, 7a,25-OHC stimulated; inhibition, % at 5 µM; actives 0.81% (n = 360,000); in the data active = inhibition above about 38%;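 also: enzyme fragment complementation signal reports receptor beta-arrestin coupling in cells; 0% = agonist plus DMSO wells and 100% = wells without agonist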
An asterisk follows results filed as active; nt = no result given.

SMILES | CXCR6 block | APJ ag | APJ antagonist | GAA850 FXN act | CCR6 antag | EBI2 antag
Oc1ccccc1-c1nnc(COc2ccc(Cl)cc2Cl)o1 | 20 | -3 | 0 | 2 | 14 | 1
Cc1cc(C)c(S(=O)(=O)/N=C2/C=C(Sc3ncn[nH]3)C(=O)c3ccccc32)cc1C | 46* | nt | nt | -13 | 79* | 11
Cc1cccc2c1NC(=O)C2(c1ccc(O)cc1)c1ccc(O)cc1 | 7 | -4 | 4 | 3 | 1 | -5
COc1ccc(OC(=O)N2C/C(=C/c3ccccc3)C(=O)/C(=C\c3ccccc3)C2)cc1 | 13 | nt | nt | -11 | 29 | 56*
OC(c1ccccc1)c1ncc(-c2cccc(F)c2)[nH]1 (centres undefined) | 2 | nt | nt | 5 | nt | -2
Cc1c(N/N=C(\C#N)C(=O)c2ccccc2)c(=O)n(-c2ccccc2)n1C | 35 | nt | nt | -2 | 63* | 10
COc1ccc(NC(=O)COC(=O)c2cc([N+](=O)[O-])ccc2N2CCOCC2)cc1 | 10 | 9 | 3 | -2 | 113* | 1
C#Cc1ccc([C@H]2C=C(C(=O)N3CCN(Cc4ccccc4)CC3)O[C@@H](OCC)[C@@H]2CCCO)cc1 | 10 | -4 | 0 | 0 | 13 | 56*
COCCNC(=O)C1(C)CCCN(C(=O)c2c(F)ccc(C)c2F)C1 (centres undefined) | -1 | nt | nt | 2 | nt | -5
CC(=O)c1ccc(NC(=O)c2ccc3nc(-c4ccco4)c(-c4ccco4)nc3c2)cc1 | 46* | 6 | -7 | -1 | 33 | -7
CC1=C(C(=O)OC2CCCC(C)C2)C(c2ccccc2)NC(=O)N1 (centres undefined) | -4 | 2 | -16 | 0 | 16 | -6
CCOC(=O)C1=CCN(S(=O)(=O)c2ccccc2Br)C1c1cccc(F)c1 (centres undefined) | 0 | nt | nt | nt | nt | 27
COc1cc2c3c(c1)C(C)=CC(C)(C)N3C(=O)C2=O | 2 | -4 | 9 | -2 | 11 | -16
Nc1c(-c2ccc(F)c(F)c2)nc2ncccn12 | nt | nt | nt | nt | nt | -6
Cc1ccc(NC(=O)/C(C#N)=C/c2ccc(C)s2)c(C)c1 | 5 | -2 | -1 | 3 | 6 | 10
O=C(/C=C/c1ccc(O)c(O)c1)c1ccc(S(=O)(=O)N2CCCCCC2)cc1 | 29 | -6 | 42* | 3 | 63* | 10
O=C1NC(=S)S/C1=C\C=C\c1ccc([N+](=O)[O-])o1 | 33 | nt | nt | -10 | 61* | 4
Cc1cc(C)c(S(=O)(=O)N2CCN(S(=O)(=O)N3CCOCC3)CC2)c(C)c1 | 1 | -2 | 14 | 1 | 15 | 2
CCOC(=O)C1Oc2ccccc2C(c2ccc(C)cc2)=C1C(=O)OC (centres undefined) | 25 | nt | nt | -1 | 40 | 10
O=C(N/N=C\c1cn(-c2ccccc2)nc1-c1ccccc1)c1ccc(Br)o1 | 8 | 0 | -4 | 3 | 3 | 7
COc1ccc(C(=O)c2sc3nc(C)cc(-c4cccs4)c3c2N)cc1OC | -5 | nt | nt | 2 | 12 | 55*
O=C(CN1CCN(Cc2ccccc2)CC1)N/N=C/c1ccco1 | 2 | 2 | 3 | 0 | -11 | 0
C#Cc1cccc(N2C(=O)C3C4C=CC(C3C2=O)C2C(=O)N(c3cccc(C#C)c3)C(=O)C42)c1 (centres undefined) | -4 | nt | nt | 2 | -7 | 8
CCOC(=O)N=Nc1c2ccccc2c2nc3no[nH]c3nc12 | 36* | -4 | 13 | -10 | 46 | -5
Cc1ccc(C(=O)NNC(=O)CCCN2C(=O)/C(=C/c3ccccc3Cl)SC2=S)cc1 | -10 | -2 | 10 | -16 | 4 | 66*
SMILES | CXCR6 block | APJ ag | APJ antagonist | GAA850 FXN act | CCR6 antag | EBI2 antag
CC1CN(c2ccc([N+](=O)[O-])c(NCCOc3ccccc3)c2)CC(C)N1 (centres undefined) | 7 | 1 | 12 | 1 | 19 | -2
Cc1ccc(C2=CC(=O)C[C@H](c3ccc(Cl)cc3)C2)cc1 | -3 | -5 | -8 | 2 | 24 | 74*
C[C@@H](C(=O)Nc1ccc2ccccc2c1)[C@H]1C[C@]1(C)[C@H](NC(=O)c1cnccn1)c1ccccc1 | 4 | -1 | -4 | -1 | 2 | 10
C=CCn1c(N)c(C(=O)OC(C)(C)C)c2nc3ccccc3nc21 | 5 | -10 | 50* | 0 | 19 | 1
COc1cc(/C=C2/C(=O)ON=C2c2ccccc2)ccc1O | 33 | -4 | 25 | 0 | 55* | -5
Cc1cccc(NC(=O)Oc2ccc(Cl)c3cccnc23)c1 | 46* | nt | nt | 3 | nt | 11
O=[N+]([O-])c1ccc(C=NNc2ccccc2)cc1 | 18 | nt | nt | 3 | 50* | 9
CCN(C[C@H]1N[C@@](Cc2ccccc2)(C(=O)OC)[C@H]2C(=O)N(Cc3ccccc3)C(=O)[C@@H]12)C(=O)Nc1ccc(C)cc1 | 11 | -4 | 6 | -7 | 12 | 7
O=C(Nc1ccccc1Cl)c1cc(C2CCCCN2C(=O)CCCc2ccccc2)on1 (centres undefined) | 10 | nt | nt | 1 | nt | 6
CN(C)CC1CCC/C(=C\c2ccc(OC(=O)c3ccc(Cl)cc3)cc2)C1=O (centres undefined) | 12 | nt | nt | -4 | 59* | 10
O=C1C(Cl)=C(N2CCN(c3ccccc3[N+](=O)[O-])CC2)C(=O)c2ccccc21 | 42* | nt | nt | 4 | nt | 30
CC(=O)CC1OC(=O)C(Br)=C1NCc1ccccc1 (centres undefined) | 32 | -5 | 40 | -2 | 61* | 11
Cc1ccc(-c2cc(C(=O)NCC3CCCO3)no2)cc1 (centres undefined) | 0 | -1 | 13 | 5 | 1 | 5
CCC(=O)NC1=C(Cl)C(=O)C(NC(=O)CC)=C(Cl)C1=O | 84* | 6 | -26 | 0 | nt | -16
O=C(N/N=C/c1ccccc1Cl)c1ccncc1 | 0 | -4 | -17 | 1 | -5 | -8
CCn1c(=O)c2sccc2n(Cc2ccc(C)cc2)c1=O | 8 | 1 | 9 | 5 | 17 | -7
COc1cc(/C=C2\SC(=S)N(NS(=O)(=O)c3ccc(C)cc3)C2=O)ccc1O | 37* | -7 | 36 | 2 | 50 | 13
CCCCCCCCCCCCC/C=C/[C@@H](O)[C@@H](N)CO | 16 | -5 | 22 | 0 | 67* | 10
CNC[C@@H]1Oc2cc(Br)ccc2S(=O)(=O)N([C@H](C)CO)C[C@@H]1C | 4 | nt | nt | nt | nt | -10
Cc1ccc(C)c(S(=O)(=O)N2CCN(CC(=O)Nc3ccc4c(c3)OCCO4)CC2)c1 | -6 | -1 | -7 | -3 | 15 | 3
